Consider twelve molecules from ChEMBL document CHEMBL1782022, “Potent macrocyclic inhibitors of insulin-regulated aminopeptidase (IRAP) by olefin ring-closing metathesis” (J Med Chem, 2011).

A short description of test [1]: Displacement of [3H]AL-11 from IRAP of CHO-K1 cell membrane preincubated for 40 mins in presence of 30 mM EDTA and 600 uM 1,10-Phenantrone after 30 mins by scintillation counting. Type of test: cell membranes, Cricetulus griseus. An outline of the steps:
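Chelators EDTA (5 mM final) and 1,10-phenanthroline (100 μM final) were present both in the 40 min, 37 °C preincubation of CHO-K1 membranes (4 × 10⁵ cells, 50 mM Tris-HCl pH 7.4) with compound (10⁻⁹–10⁻⁵ M) and during the binding step. Binding was 30 min at 37 °C with 3 nM [³H]AL-11, with unlabeled Ang IV for nonspecific binding. Read-out was GF/B filtration and β-counting, ≥2 experiments in duplicate. IC50 came from nonlinear regression and Ki via Cheng–Prusoff.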
(In general: In a radioligand displacement assay an active substance lowers the binding of a labelled ligand.)

The nature of test [2]: Displacement of [3H]AL-11 from IRAP of CHO-K1 cell membrane after 30 mins by scintillation counting in presence of 30 mM EDTA and 600 uM 1,10-Phenantrone. Type of test: cell membranes, Cricetulus griseus. An outline of the steps: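 CHO-K1 membranes with endogenous IRAP (4 × 10⁵ cells) in 50 mM Tris-HCl pH 7.4 buffer were preincubated 40 min at 37 °C with compound (10⁻⁹–10⁻⁵ M final) without chelators. [³H]AL-11 (3 nM final) was then added with EDTA/1,10-Phe (final 5 mM/100 μM) for 30 min at 37 °C. Unlabeled Ang IV defined nonspecific binding. Bound radioactivity was collected on BSA-soaked GF/B filters and β-counted. Runs were ≥2× in duplicate. IC50 came from nonlinear regression and Ki from Cheng–Prusoff using the [³H]AL-11 KD.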

The target of the next test is Aminopeptidase N (Homo sapiens, UniProt P15144). Kind of test: Inhibition of catalytic activity of recombinant human AP-N transfected in human HEK-293 cells assessed as cleavage of substrate L-leucine-p-nitroanilide to L-leucine and p-nitroaniline measured every 5 mins for 10 to 50 mins by spectrophotometric analysis. The class given is cell-based, HEK293.
Aminopeptidase N, sequence (P15144 whole entry): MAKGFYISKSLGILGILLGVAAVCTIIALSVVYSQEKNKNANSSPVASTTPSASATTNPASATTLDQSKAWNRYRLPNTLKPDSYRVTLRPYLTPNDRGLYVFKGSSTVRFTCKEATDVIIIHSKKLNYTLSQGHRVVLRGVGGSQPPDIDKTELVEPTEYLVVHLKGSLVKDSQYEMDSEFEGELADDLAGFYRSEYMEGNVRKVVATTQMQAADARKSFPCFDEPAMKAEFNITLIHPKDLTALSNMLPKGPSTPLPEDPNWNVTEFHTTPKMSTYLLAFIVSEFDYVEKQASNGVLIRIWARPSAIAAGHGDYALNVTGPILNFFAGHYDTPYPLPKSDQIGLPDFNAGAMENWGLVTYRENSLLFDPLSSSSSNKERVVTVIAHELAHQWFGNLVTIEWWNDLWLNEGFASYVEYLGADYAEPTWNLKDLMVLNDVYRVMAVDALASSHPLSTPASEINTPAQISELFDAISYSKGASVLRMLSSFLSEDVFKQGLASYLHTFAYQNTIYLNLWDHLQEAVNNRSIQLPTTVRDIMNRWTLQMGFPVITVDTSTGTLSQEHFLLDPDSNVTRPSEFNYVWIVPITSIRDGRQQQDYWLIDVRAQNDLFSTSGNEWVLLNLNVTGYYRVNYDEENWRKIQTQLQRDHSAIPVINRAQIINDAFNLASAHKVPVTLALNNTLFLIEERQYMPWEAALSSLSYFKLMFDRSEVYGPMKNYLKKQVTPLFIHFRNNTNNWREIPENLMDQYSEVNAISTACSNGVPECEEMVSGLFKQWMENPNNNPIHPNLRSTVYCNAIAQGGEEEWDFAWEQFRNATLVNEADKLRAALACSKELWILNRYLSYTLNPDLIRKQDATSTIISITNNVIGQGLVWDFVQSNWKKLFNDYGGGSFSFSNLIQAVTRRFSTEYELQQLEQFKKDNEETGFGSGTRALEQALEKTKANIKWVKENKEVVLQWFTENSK

`N[C@H]1CCCCCC[C@@H](C(=O)NCc2ccccc2CC(=O)O)NC(=O)[C@H](Cc2ccc(O)cc2)NC1=O`: the results for the Ki in test [1] and in test [2] were 631 nM and 28.9 nM, respectively. For `CN1C(=O)[C@@H](N)CCC/C=C\CC[C@@H](C(=O)NCc2ccccc2)NC(=O)[C@@H]1Cc1ccc(O)cc1`, at Aminopeptidase N, the Ki (commonly the equilibrium dissociation constant of an inhibitor or competing ligand from its target) is > 100000 nM. For `N[C@H]1CCCCCCC[C@@H](C(=O)NCc2ccccc2CC(=O)O)NC(=O)[C@H](Cc2ccc(O)cc2)NC1=O`, the Ki in test [1] was determined as 517 nM; in test [2] it was 12.5 nM. For `N[C@H]1CC/C=C/CC[C@@H](C(=O)NCc2ccccc2CC(=O)O)NC(=O)C[C@H](Cc2ccc(O)cc2)NC1=O`, the Ki in test [1] was 74.2 nM; in test [2], 9.8 nM. On to `CN1C(=O)[C@@H](N)CCC/C=C/CC[C@@H](C(=O)NCc2ccccc2)NC(=O)[C@@H]1Cc1ccc(O)cc1`, for which the Ki on Aminopeptidase N is > 100000 nM. The same measure, in the same setting: the result for `CN1C(=O)[C@@H](N)CCCC/C=C\C[C@@H](C(=O)NCc2ccccc2)NC(=O)[C@@H]1Cc1ccc(O)cc1` reads > 100000 nM; that for `CN1C(=O)[C@@H](N)CCCC/C=C/C[C@@H](C(=O)NCc2ccccc2)NC(=O)[C@@H]1Cc1ccc(O)cc1`, > 100000 nM. Take `N[C@H]1CC/C=C/CC[C@@H](C(=O)NCc2ccccc2CC(=O)O)NC(=O)[C@H](Cc2ccc(O)cc2)NC1=O`: the values for the Ki in test [1] and in test [2] were 450 nM and 36.8 nM, respectively.

Turning to `N[C@H]1CCCC/C=C/C[C@@H](C(=O)NCc2ccccc2CC(=O)O)NC(=O)[C@H](Cc2ccc(O)cc2)NC1=O`, the Ki came out at 133 nM in test [1] and 46.8 nM in test [2]. For `N[C@H]1CC/C=C/CC[C@@H](C(=O)NCc2ccccc2)NC(=O)[C@H](Cc2ccccc2)NC1=O`, in that order: 3520 nM and 719 nM.

For `N[C@H]1CC/C=C\CC[C@@H](C(=O)NCc2ccccc2CC(=O)O)NC(=O)[C@H](Cc2ccc(O)cc2)NC1=O`, the values for the Ki in test [1] and in test [2] were 568 nM and 24.8 nM, respectively. In the same order, the values of `N[C@H]1CC/C=C\CC[C@@H](C(=O)NCc2ccccc2)NC(=O)[C@H](Cc2ccccc2)NC1=O` are 3470 nM and 287 nM.
